An excerpt weighted towards active compounds, which were near 1% of everything screened.
PERK inhibitor = block of dimerizer-induced PERK translation repression, primary screen, PERK inhibitor project, CHO PERK-DD cells, SEAP luminescence, HTS. 220,000 tested, 0.17% active. CHO PERK-DD fusion, SEAP luminescence translation reporter. Eukaryotic translation initiation factor 2-alpha kinase 3 (Homo sapiens), Q9NZJ5. AID 1416, 2008. inhibition, % at 5.6 µM;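 active = inhibition above the mean inhibition of all tested compounds plus 3 SD, set separately per screening campaign, cut at about 2.9% in these data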;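 note: PERK kinase domain activated by AP20187 dimerizer at 100 nM; 0% = DMSO with dimerizer and 100% = rapamycin at 8.4 µM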
Target sequence (Q9NZJ5 whole entry, looked up, the tested form may be a part): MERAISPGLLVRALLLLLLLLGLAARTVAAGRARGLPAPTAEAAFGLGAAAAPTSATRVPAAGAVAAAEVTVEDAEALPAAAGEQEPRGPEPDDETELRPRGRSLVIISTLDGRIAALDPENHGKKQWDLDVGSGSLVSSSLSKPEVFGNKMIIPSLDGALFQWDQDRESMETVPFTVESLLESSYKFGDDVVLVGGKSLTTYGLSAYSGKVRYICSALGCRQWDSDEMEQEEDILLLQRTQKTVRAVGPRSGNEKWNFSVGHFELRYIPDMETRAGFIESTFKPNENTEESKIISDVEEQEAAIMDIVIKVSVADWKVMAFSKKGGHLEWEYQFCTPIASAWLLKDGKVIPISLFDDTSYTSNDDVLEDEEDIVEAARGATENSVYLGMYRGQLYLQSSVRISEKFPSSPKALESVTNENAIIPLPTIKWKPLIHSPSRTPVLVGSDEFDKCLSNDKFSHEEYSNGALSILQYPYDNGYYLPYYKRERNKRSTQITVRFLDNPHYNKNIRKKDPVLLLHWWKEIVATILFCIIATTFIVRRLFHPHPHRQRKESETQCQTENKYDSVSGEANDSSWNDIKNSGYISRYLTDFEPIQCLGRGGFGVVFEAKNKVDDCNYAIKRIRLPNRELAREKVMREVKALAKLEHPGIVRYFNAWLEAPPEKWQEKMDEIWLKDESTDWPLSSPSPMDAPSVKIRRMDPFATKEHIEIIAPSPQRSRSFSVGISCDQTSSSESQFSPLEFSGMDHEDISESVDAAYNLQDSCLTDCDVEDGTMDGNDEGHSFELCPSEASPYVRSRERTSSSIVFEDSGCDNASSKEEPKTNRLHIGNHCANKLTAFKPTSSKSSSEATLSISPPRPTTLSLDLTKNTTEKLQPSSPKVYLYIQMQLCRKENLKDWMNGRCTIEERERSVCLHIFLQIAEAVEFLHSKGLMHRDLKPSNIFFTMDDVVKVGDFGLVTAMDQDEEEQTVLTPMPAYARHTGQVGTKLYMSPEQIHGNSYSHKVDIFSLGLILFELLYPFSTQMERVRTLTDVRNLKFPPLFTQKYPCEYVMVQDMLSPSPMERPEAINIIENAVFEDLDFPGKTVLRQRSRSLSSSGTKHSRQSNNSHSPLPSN
zVAD death inh = inhibitors of zVAD-triggered necroptosis, primary screen, L929 cells | 220,000 tested, 0.38% active | viability rescue, % at 10 µM | L929 zVAD necroptosis rescue, ATP luminescence, 24 h; with zVAD 60 µM;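 active = activation, scaled between plate controls, above about 75%, limit read from the data; inactive = activation under that limit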;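 note: 0% = zVAD with DMSO and 100% = DMSO alone without zVAD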
Rad51 HR inh = human RAD51 strand exchange inhibitors, primary screen, biochemical, fluorescence. hRad51 DNA strand exchange, fluorescence dequenching. inhibition, % at 10 µM. 200,000 tested, 0.085% active. AID 1385, 2008;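 active = inhibition above 40% at the single screening dose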;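 note: 0% = DMSO control wells and 100% = blanks with heterologous ssDNA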
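Material: hRad51 filaments on single-stranded DNA; Reagent: Donor/quencher-labelled 47-bp dsDNA substrate; Compound: 10 µM final, single point; Schedule: 37 °C 15-min filament assembly, 30-min compound preincubation, 15-min exchange; Technique: FRET fluorescence, excitation 485 nm, emission 520 nm; Benchmarks: control wells and blank wells on each plate.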
HMGR II inh = inhibitors of E. faecalis class II HMGR, primary screen, biochemical, Enterococcus faecalis; HMG-CoA reductase (Enterococcus faecalis, mvaE); purified E. faecalis HMGR, NADPH absorbance 340 nm kinetic; inhibition, % at 10 µM; 190,000 tested, 0.41% active; AID 1066, 2008;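 active = inhibition above a set limit, the median over all tested compounds plus 3 SD, cut at about 9.5% in these data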;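 note: enzyme runs in reverse so mevalonate oxidation gives rising NADPH absorbance; 0% = complete reaction with DMSO and 100% = background rate lacking mevalonate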
TNF necrop inh = inhibitors of TNF-alpha triggered necroptosis, primary screen, cell-based, Jurkat FADD-/-, single concentration; Jurkat FADD-/- TNF necroptosis rescue, ATP luminescence, 24 h; 0 = TNF only, 100 = no-TNF cells; activation (protection from cell death), % at 10 µM; 220,000 tested, 0.068% active;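 active = activation, meaning protection from cell death, of at least 50% relative to plate controls; inactive = activation below 50%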;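 note: necroptosis triggered by 40 ng/mL TNF-alpha added together with compound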
* marks the source's active call; other numbers are inactive results.

What do the screens show for `Cc1ccc(CSCCNC(=O)c2ccc(NS(C)(=O)=O)cc2)cc1`?
PERK inhibitor: 1; zVAD death inh: 6; Rad51 HR inh: -12; HMGR II inh: -1; TNF necrop inh: 1

What do the screens show for `NC(=O)c1ccc(Nc2nnc(-c3ccc(O)cc3)c3ccccc23)cc1`?
PERK inhibitor: 1; zVAD death inh: 22; Rad51 HR inh: -5; HMGR II inh: -2; TNF necrop inh: 1

How did O=C(O)c1cccc(-n2cccc2/C=C\[N+](=O)[O-])c1 do in these assays?
PERK inhibitor: 0; zVAD death inh: 0; HMGR II inh: 1; TNF necrop inh: 0

Results for CN(Cc1cn[nH]c1-c1ccc(-c2ccccc2)cc1)CC1CCOCC1 ?
PERK inhibitor: -1; zVAD death inh: 0; TNF necrop inh: 3

Results for CC(=O)N1N=C(c2ccc(C)c([N+](=O)[O-])c2)OC1(C)C ?
PERK inhibitor: 2; zVAD death inh: -1; Rad51 HR inh: -1; TNF necrop inh: -2

How did COC(=O)c1scc(C)c1N1C(=O)c2ccccc2C1=O do in these assays?
PERK inhibitor: 2.9*; zVAD death inh: 0; Rad51 HR inh: -8; TNF necrop inh: 0

What do the screens show for `O=C(CN1C(=O)COc2ccc(S(=O)(=O)N3CCOCC3)cc21)NCc1ccccn1`?
PERK inhibitor: 3.5*; zVAD death inh: 1; Rad51 HR inh: -29; TNF necrop inh: 1

What do the screens show for `CCCn1c(O)c(C=Nc2ccccc2)sc1=S`?
PERK inhibitor: 1; zVAD death inh: 1; Rad51 HR inh: 1; HMGR II inh: -6; TNF necrop inh: 2

What do the screens show for `Cc1cc(C)c(S(=O)(=O)c2ccccc2)c(OC(=O)c2c(F)cccc2F)n1`?
PERK inhibitor: 1; zVAD death inh: 1; Rad51 HR inh: 3; HMGR II inh: 14*; TNF necrop inh: 1

What do the screens show for `Nc1nnc(CSCc2ccc(Cl)cc2)s1`?
PERK inhibitor: 0; HMGR II inh: -2; TNF necrop inh: 4

Results for O=C(CN1C(=O)COc2ccc(S(=O)(=O)N3CCOCC3)cc21)NCc1ccco1 ?
PERK inhibitor: 2; zVAD death inh: 0; TNF necrop inh: 2

How did COC(=O)C1C(O)=C(C(C)=Nc2cccc3ccccc23)C(=O)CC1(C)C (centres undefined) do in these assays?
PERK inhibitor: 0; zVAD death inh: 0; Rad51 HR inh: -5; TNF necrop inh: -12

How did CN(CC(=O)Nc1ccccc1Cl)CC(=O)Nc1ccccc1[N+](=O)[O-] do in these assays?
PERK inhibitor: 1; zVAD death inh: -1; Rad51 HR inh: 2; HMGR II inh: -2; TNF necrop inh: 0

Results for O=C(COC(=O)c1ccccc1Br)Nc1cc(S(=O)(=O)N2CCOCC2)ccc1N1CCCC1 ?
PERK inhibitor: 1; zVAD death inh: 0; Rad51 HR inh: 1; HMGR II inh: -4; TNF necrop inh: 2

What do the screens show for `CCCn1c(C)cc(C(=O)COc2ccc(C)nc2[N+](=O)[O-])c1C`?
PERK inhibitor: 0; zVAD death inh: 0; Rad51 HR inh: 3; HMGR II inh: -9; TNF necrop inh: -3

What do the screens show for `O=C(COc1ccccc1C(=O)N/N=C\c1ccc(O)c(O)c1)N/N=C/c1ccc(O)c(O)c1`?
PERK inhibitor: 2; zVAD death inh: 0; HMGR II inh: 29*; TNF necrop inh: -10

What do the screens show for `Cc1cccc(C(=O)N2CCC(=O)N(C(COCc3ccccc3)Cc3ccccc3)CC2)c1` (centres undefined)?
PERK inhibitor: -1; zVAD death inh: 1; Rad51 HR inh: -9; HMGR II inh: 15*; TNF necrop inh: 2

What do the screens show for `Cc1cc(C)cc(NC(=O)N2CCCC2C(=O)Nc2ccc(-n3cnnn3)c(C)c2)c1` (centres undefined)?
PERK inhibitor: -1; zVAD death inh: 0; Rad51 HR inh: 5; HMGR II inh: -8; TNF necrop inh: -1

Results for COc1ccc(C(=O)Nc2ccc(C(F)(F)F)n(C)c2=O)cc1 ?
PERK inhibitor: 1; zVAD death inh: 8; Rad51 HR inh: -6; HMGR II inh: 11*; TNF necrop inh: 1

What do the screens show for `Cc1csc2c(SCC(=O)NNC(=O)C(Cl)Cl)ncnc12`?
PERK inhibitor: 3.1*; zVAD death inh: 1; Rad51 HR inh: -8; TNF necrop inh: -3

How did N#Cc1cc2c([nH]c1=S)CCCCCC2 do in these assays?
PERK inhibitor: 1; zVAD death inh: 0; Rad51 HR inh: 7; HMGR II inh: 0; TNF necrop inh: -3

How did CC(=O)NN1C(=O)c2ccccc2NC1c1ccoc1 (centres undefined) do in these assays?
PERK inhibitor: 0; zVAD death inh: 1; Rad51 HR inh: 4; HMGR II inh: -2; TNF necrop inh: -1

Results for Cc1cccc(-n2cnc3cc([N+](=O)[O-])ccc32)c1 ?
PERK inhibitor: -1; zVAD death inh: 20; Rad51 HR inh: 1; HMGR II inh: -2; TNF necrop inh: 2

How did Cc1ccc(C)c(N=Cc2ccc(-c3ccc([N+](=O)[O-])cc3)o2)c1 do in these assays?
PERK inhibitor: 0; zVAD death inh: 0; Rad51 HR inh: -3; HMGR II inh: 16*; TNF necrop inh: 2

What do the screens show for `Cc1ccc(NS(=O)(=O)c2ccc3[nH]c(=O)[nH]c3c2)c(C)c1`?
PERK inhibitor: 0; zVAD death inh: 1; Rad51 HR inh: 2; HMGR II inh: 9; TNF necrop inh: -1

Results for Cc1cc(C)nc(NC(=O)CCC2CCCC2)c1 ?
PERK inhibitor: 0; zVAD death inh: 0; Rad51 HR inh: 2; HMGR II inh: 9.9*; TNF necrop inh: 1

What do the screens show for `Brc1c(NC2=NCCN2)ccc2nccnc12`?
PERK inhibitor: 0; zVAD death inh: 1; Rad51 HR inh: 9; HMGR II inh: 18*; TNF necrop inh: 1

How did O=C(Nc1ccc(N2CCCC2)cc1)C(c1ccccc1)c1ccccc1 do in these assays?
PERK inhibitor: 0; zVAD death inh: 0; Rad51 HR inh: -5; HMGR II inh: -1; TNF necrop inh: 2

How did CC(C)c1nnc(NC(=O)Cc2ccc(Br)cc2)s1 do in these assays?
PERK inhibitor: 0; Rad51 HR inh: 29; HMGR II inh: -1; TNF necrop inh: 2

How did O=C(NNC(=O)C1CCN(S(=O)(=O)c2ccc(Cl)cc2)CC1)c1ccncc1 do in these assays?
PERK inhibitor: 1; zVAD death inh: 8; Rad51 HR inh: 0; HMGR II inh: 13*; TNF necrop inh: 0

Screening results: PubChem, several laboratories
